The values below come from ChEMBL document CHEMBL4196141, “Improved Antibacterial Activity of the Marine Peptide N6 against Intracellular Salmonella Typhimurium by Conjugating with the Cell-Penetrating Peptide Tat11 via a Cleavable Linker” (J Med Chem, 2018).

Series [1] relates to Salmonella typhimurium. Description: Antibacterial activity against Salmonella typhimurium ATCC 14028 incubated for 16 to 18 hrs at pH 7.2 by broth microdilution method. It counts as functional, Salmonella enterica subsp. enterica serovar Typhimurium. The conditions noted are these: Salmonella enterica. The method in brief: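 Broth microdilution in MH broth. S. Typhimurium ATCC14028 was grown overnight at 37 °C to semi-log phase, pelleted, and diluted to OD600 0.01; final inoculum was 5 × 10^5 CFU/mL. Plates were incubated 16–18 h at 37 °C. MIC is the lowest peptide concentration with no visible growth. Data are in duplicate from at least two independent experiments.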

The nature of series [2]: Drug localisation in cytosol of mouse RAW264.7 using FITC-labeled compound at 5 uM incubated for 2 hrs by confocal microscopy. Type of series: ADME, cell-based. In a few lines: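 RAW264.7 cells were plated for 18 h at 37 °C, then given 5 µM FITC or FITC-labeled peptide for 2 h. Nuclei were stained with Hoechst 33342 and membranes with FM 4-64 (each 5 µg/mL) for 30 min at 37 °C. Cells were PBS-washed and imaged by confocal fluorescence microscopy.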

Series [3] in a line: Drug internalization in mouse RAW264.7 using FITC-labeled compound at 2 uM incubated for 2 hrs at 4 degC by flow cytometry. It counts as ADME, cell-based. The conditions noted are these: raw264.7, 2 h.
Series [4] is described as follows: Drug internalization in mouse RAW264.7 using FITC-labeled compound at 2 uM pre-incubated for 1 hr with clathrin-mediated endocytosis inhibitor chlorpromazine followed by compound addition and subsequent incubation for 2 hrs by flow cytometry. Type of series: ADME, cell-based. The conditions noted are these: raw264.7, 2 h. The method in brief: (§1)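 RAW264.7 cells were pretreated 1 h at 37 °C with 3 mM amiloride, 20 µM nocodazole, 6 µg/mL chlorpromazine or 5 mM MβCD. FITC-labeled peptide was then added for 2 h at 37 °C. Extracellular fluorescence was quenched with 0.4% Trypan blue and intracellular fluorescence read by flow cytometry against an untreated control.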

Series [5] in a line: Drug internalization in mouse RAW264.7 using FITC-labeled compound at 2 uM pre-incubated for 1 hr with macropinocytosis inhibitor amiloride followed by compound addition and subsequent incubation for 2 hrs by flow cytometry. Type of series: ADME, cell-based. The following applies: raw264.7, 2 h. The method in brief:
as §1

A short description of series [6]: Drug internalization in mouse RAW264.7 using FITC-labeled compound at 2 uM pre-incubated for 1 hr with lipid rafts disruptor methyl-beta-cyclodextrin followed by compound addition and subsequent incubation for 2 hrs by flow cytometry. It counts as ADME, cell-based. The conditions noted are these: raw264.7, 2 h. In a few lines:
as §1

The nature of series [7]: Drug internalization in mouse RAW264.7 using FITC-labeled compound at 2 uM pre-incubated for 1 hr with tubulin polymerization inhibitor nocodazole followed by compound addition and subsequent incubation for 2 hrs by flow cytometry. Type of series: ADME, cell-based. The conditions noted are these: raw264.7, 2 h. The method in brief:
as §1

For series [8], the system named is Salmonella typhimurium. Description: Antibacterial activity against Salmonella typhimurium ATCC 14028 using 1 hr cathepsin B pre-treated compound at pH 5 incubated for 16 to 18 hrs at by broth microdilution method. It counts as functional, Salmonella enterica subsp. enterica serovar Typhimurium. The following applies: Salmonella enterica. The method in brief:
(§2)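 Cathepsin B (bovine spleen, 10 µg/mL) was added for 1 h at 37 °C, and the reaction was stopped with 9 volumes of MHB. MIC was then run by broth microdilution (5 × 10^5 CFU/mL, 16–18 h, 37 °C) in medium adjusted to pH 5.0.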

Series [9] relates to Salmonella typhimurium. Description: Antibacterial activity against Salmonella typhimurium ATCC 14028 using 1 hr cathepsin B pre-treated compound followed by incubation for 16 to 18 hrs at pH 5 by broth microdilution method. It counts as functional, Salmonella enterica subsp. enterica serovar Typhimurium. The conditions noted are these: Salmonella enterica. In a few lines: as §2

The nature of series [10]: Cytotoxicity in mouse RAW264.7 assessed as cell survival at 100 uM incubated for 8 hrs by MTT assay. Type of series: cell-based. The following applies: RAW264.7 cells, read-out: Survival. In a few lines:
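RAW264.7 cells seeded at 2.5 × 10^4 cells/well, cultured 24 h, then exposed for 8 h to 2-fold dilutions from 100 to 0.625 µM. MTT at 5 mg/mL added for 4 h, formazan dissolved in DMSO, absorbance read at 570 nm. Untreated cells served as control. Samples run in triplicate.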

Series [11] in a line: Induction of hemolysis in mouse RBC at 100 uM incubated for 1 hrs at 37 degC. It counts as cell-based, Erythrocyte. The conditions noted are these: red blood cells (erythrocytes), read-out: Activity. In a few lines: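 Fresh mouse erythrocytes were washed three times in 0.9% NaCl, and an 8% suspension was incubated with peptide (2-fold dilutions, 100 to 0.3125 µM) for 1 h at 37 °C. Released hemoglobin was read at 540 nm. 1% Triton X-100 defined 100% lysis; polymyxin served as positive control and NaCl as negative.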

A short description of series [12]: Drug uptake in mouse RAW264.7 using FITC-labeled compound at 5 uM incubated for 0.5 hrs by flow cytometry. It counts as ADME, cell-based. The following applies: raw264.7, 0.5 h. The method in brief: (§3)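 Confluent RAW264.7 cells were resuspended in PBS and incubated at 37 °C with 5 µM FITC-labeled peptide. Samples taken at 0.5 h and 2 h were quenched with 0.4% Trypan blue for extracellular fluorescence. Uptake (percent internalized cells) was read by flow cytometry, with free FITC as negative control.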

Series [13] is described as follows: Drug uptake in mouse RAW264.7 using FITC-labeled compound at 5 uM incubated for 2 hrs by flow cytometry. Type of series: ADME, cell-based. The conditions noted are these: raw264.7, 2 h. In a few lines:
as §3

Series [14] concerns Salmonella typhimurium. The series can be described thus: Bactericidal activity against 2 hrs-gentamicin pre-exposed Salmonella typhimurium ATCC 14028 assessed as effect on bacterial re-growth at 10 uM measured within 6 hrs. Type of series: functional, organism-based. The following applies: Salmonella enterica subsp. enterica serovar Typhimurium. The method in brief:
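RAW264.7 cells in DMEM/10% FBS were infected with S. Typhimurium ATCC14028 at MOI 10 for 1 h, then given 100 µg/mL gentamicin for 2 h at 37 °C and washed. Cells were treated with 10 µM agent for 1, 3, 6, 9 and 12 h, lysed with 0.1% Triton X-100, and surviving intracellular bacteria were serially diluted and plated for CFU.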

The test system of series [15] is Salmonella typhimurium. Description: Antibacterial activity against Salmonella typhimurium ATCC 14028 infected in ICR mouse model of peritonitis assessed as reduction colony forming units in total peritoneal fluids at 1 umol/kg, ip dosed at 2 hrs post infection and measured after 10 hrs post dose. Type of series: functional, Salmonella enterica subsp. enterica serovar Typhimurium. In a few lines:
(§4)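 Six-week-old female ICR mice (six per group) received ip S. Typhimurium ATCC14028 (5 × 10^5 CFU, 0.5 mL). Peptide was given ip 2 h post-infection and mice were killed 10 h after treatment. Peritoneum was lavaged with 5 mL ice-cold PBS and total CFU counted. For intracellular CFU, pelleted cells were treated with 100 µg/mL gentamicin for 1 h at 37 °C, washed, lysed and plated. PBS served as negative control, ciprofloxacin as positive.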

Series [16] relates to Salmonella typhimurium. The series can be described thus: Antibacterial activity against Salmonella typhimurium ATCC 14028 infected in ICR mouse model of peritonitis assessed as reduction colony forming units in intracellular fluids at 1 umol/kg, ip dosed at 2 hrs post infection and measured after 10 hrs post dose. Type of series: functional, Salmonella enterica subsp. enterica serovar Typhimurium. The method in brief: as §4

Series [17] deals with Salmonella typhimurium. Description: Antibacterial activity against Salmonella typhimurium ATCC 14028 infected in ICR mouse model of peritonitis assessed as reduction colony forming units in kidney at 1 to 2 umol/kg, ip dosed at 2 hrs post infection and measured after 10 hrs post dose. Type of series: functional, Salmonella enterica subsp. enterica serovar Typhimurium. In a few lines:
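Female ICR mice, six weeks old (six per group), were infected ip with S. Typhimurium ATCC14028 (5 × 10^5 CFU, 0.5 mL). Peptide was given ip at 1, 1.5 or 2 µmol/kg 2 h post-infection. Mice were killed 10 h after treatment, and kidneys and spleens were homogenized in sterile PBS for CFU counts of translocated bacteria. PBS-treated mice served as negative control, ciprofloxacin-treated mice as positive.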

In series [18] the test system is Salmonella typhimurium. The series can be described thus: Antibacterial activity against Salmonella typhimurium ATCC 14028 infected in ICR mouse model of peritonitis assessed as mouse survival at 1 umol/kg, ip dosed at 0.5 and 8 hrs post infection and measured daily for 7 days.

Each structure is given as a SMILES string. ≈ marks a conversion by molar mass, not a printed value. Calls of active or inactive are those of the source. No cut-off for these calls is given here. Positions of bridges follow the written chain, without caps; N, C: chain ends. Residues, ends and D or L forms follow the SMILES beside them. Where only a bound is given, the exact number is not on record here.

`N=C(N)NCCC[C@H](NC(=O)[C@H](CCCNC(=N)N)NC(=O)[C@H](CCCNC(=N)N)NC(=O)[C@H](CCC(N)=O)NC(=O)[C@H](CCCNC(=N)N)NC(=O)[C@H](CCCNC(=N)N)NC(=O)[C@H](CCCCN)NC(=O)[C@H](CCCCN)NC(=O)[C@H](CCCNC(=N)N)NC(=O)CNC(=O)[C@@H](N)Cc1ccc(O)cc1)C(=O)O`: the minimum inhibitory concentration (MIC) in the series with Salmonella typhimurium [1] is above 82.1 µM. Also, the Drug uptake entry in series [2] is recorded as “Active”; in [3], “Not Active”; in series [4], “Not Active”; in series [5], “Not Active”; in [6], “Not Active”; in series [7], “Active”.

With `CC(C)[C@@H]1NC(=O)CNC(=O)[C@H](CC(N)=O)NC(=O)[C@H](CCCNC(=N)N)NC(=O)[C@H](Cc2ccc(O)cc2)NC(=O)[C@H](C(C)C)NC(=O)[C@@H](NC(=O)[C@@H](NC(=O)[C@H](CC(N)=O)NC(=O)[C@H](Cc2c[nH]c3ccccc23)NC(=O)[C@H](C)NC(=O)[C@H](Cc2ccccc2)NC(=O)CN)C(C)C)CSSC[C@@H](C(=O)N[C@@H](Cc2cnc[nH]2)C(=O)N[C@@H](CCCNC(=N)N)C(=O)N[C@@H](CCCNC(=N)N)C(=O)N[C@@H](C)C(=O)N[C@@H](CC(N)=O)C(=O)O)NC(=O)[C@H](C(C)C)NC(=O)[C@H](CCCNC(=N)N)NC1=O` (H-GFAWNVCVYRNGVRVCHRRAN-OH; disulfide 7-16), the minimal inhibitory concentration (MIC) with Salmonella typhimurium [1] was determined as 0.81 µM (≈ 2.01 µg/mL); in the series with Salmonella typhimurium [8], 1.62 µM (≈ 4.01 µg/mL); in the series on Salmonella typhimurium [9] it was 13 µM (≈ 32.1 µg/mL). For the same compound, the viability at 8 h, 100 µM in series [10] was determined as 94.6%. The hemolysis at 1 h, 100 µM in series [11] was found to be 2.06%. Also, the Drug uptake entry was “Not Active” in series [2], 28.7% in series [12] and 71.9% in series [13]. For the same compound, in the series with Salmonella typhimurium [14], the result was inactive. For the same compound, the Activity in the series on Salmonella typhimurium [15] turned out to be 1.01 log10CFU; in the series on Salmonella typhimurium [16] it was 0.43 log10CFU; in the series on Salmonella typhimurium [17] it was 0.6 log10CFU; in the series with Salmonella typhimurium [18], 33.4%.
